This is one part of a sample in which hits are shown more often than they occur.
Insulin prom act = TRM-6 insulin promoter activation | 130,000 compounds, 0.81% hits | activation, % at 2 µM | AID 1296 | TRM-6 cells (human fetal islet line), insulin promoter eGFP reporter, imaging; plate-scaled: unstimulated 0, stimulated control 100;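 active = activation at 2 µM above a set limit, confirmed on inspection of the cell images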;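 also: share of cells whose green reporter signal exceeds an intensity cutoff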
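Assay system: TRM-6 insulin promoter–eGFP reporter cells / Input: 1,000 cells per well / Medium: Low-glucose (5.5 mM) medium with tamoxifen / Also added: tamoxifen inducer, 0.75 µM, in seeding medium / Timing: overnight tamoxifen, then two-day compound incubation at 37 °C / Signal: automated fluorescence imaging of paraformaldehyde-fixed, Hoechst-counterstained cells, green channel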
An asterisk follows results filed as active.

SMILES	Insulin prom act
CN(C)S(=O)(=O)c1ccc(N2CCCC2)c(C(=O)Nc2nc(-c3ccc(F)c(F)c3)cs2)c1	414.3*
COc1ccc(S(=O)(=O)N2CCCC(C(=O)Nc3cccnc3)C2)cc1Cl (centres undefined)	-7.7
COc1ccc(Br)cc1C(=O)Nc1ccc(C(=O)O)cc1	341.2*
Cc1cc(=O)oc2cc(OCC(=O)N3CCN(C(=O)c4ccco4)CC3)ccc12	9.1
Cc1ccc(CS(=O)(=O)Cc2ccc(C(=O)NCc3cccs3)o2)cc1	-5.6
COc1ccc(C2CC(c3ccc(Br)cc3)=NN2C(=O)CSC2=NCCS2)cc1 (centres undefined)	3.3
N#C/C(=C\C1CC2C=CC1C2)c1nc2ccccc2[nH]1 (centres undefined)	-78.6
CC(c1ccco1)N(C(=O)c1ccc(C#N)cc1)c1ccccn1 (centres undefined)	-7.1
CCC(=O)Nc1ccc(Cl)c(NC(=O)c2ccc(Br)o2)c1	334.3
CCCCNS(=O)(=O)c1ccc(NS(=O)(=O)c2c(C)cc(C)cc2C)cc1	-2.9
Cc1c(NC(=O)c2cc3nc(-c4ccc(Cl)cc4)cc(C(F)(F)F)n3n2)c(=O)n(-c2ccccc2)n1C	3.2
CC1C2=C(CC(C)(C)CC2=O)NC2=C1C(=O)CC(C)(C)C2	-4.8
COc1ccccc1Nc1nc(N)nc(CN2CC(C)CC(C)C2)n1 (centres undefined)	-7.7
CCCn1ncc([C@@H]2C[C@H]3CN(Cc4cccc(Cl)c4)C(=O)[C@]34CCCN24)c1C	133.3
CCc1ccc(NC(=O)CSc2ccccn2)cc1	104.8
Cc1nc2cc(C(F)(F)F)ccc2n1C	-75.0
O=C(NCCCn1ccnc1)C(=O)NCC1OCCCN1S(=O)(=O)c1ccccc1 (centres undefined)	0.0
O=C1C(=O)N(CCc2c[nH]c3ccccc23)C(c2cccnc2)/C1=C(/O)c1ccccc1 (centres undefined)	0.0
O=c1cc(-c2ccccc2)nc(N2CCN(Cc3ccc4c(c3)OCO4)CC2)[nH]1	730.0*
CCCC(=O)NC(c1ccco1)c1c(O)ccc2ccccc12 (centres undefined)	133.3*
O=C1NC(=O)/C(=C\c2ccc(Oc3ccc([N+](=O)[O-])cn3)cc2)S1	-6.7
O=C(NCc1ccc(Cl)cc1)C(=O)NCC(c1cccnc1)N1CCN(c2ccc(F)cc2)CC1 (centres undefined)	164.7*
COc1ccc(CCn2c(-n3nc(C)cc3C)nc3c2c(=O)[nH]c(=O)n3C)cc1	-5.3
CC1=C(C(=O)Nc2ccc(F)cc2)C(c2ccc(C)o2)C2=C(CC(C)(C)CC2=O)N1 (centres undefined)	295.8
CCNC(=S)N(CCc1c(C)[nH]c2ccccc12)Cc1cc(OC)c(OC)c(OC)c1	-9.5
SMILES	Insulin prom act
CC(C)(C)n1ncc(Oc2ccc(Oc3cnn(C(C)(C)C)c(=O)c3Cl)cc2)c(Cl)c1=O	-54.7
O=[N+]([O-])c1cc(S(=O)(=O)N2CCCC2)ccc1SCCO	127.3
COc1ccc(C2C(C#N)=C(N)Nc3onc(C(C)(C)C)c32)c(OC)c1 (centres undefined)	-3.3
Cc1cccc(NC(=O)c2cc3cc([N+](=O)[O-])ccc3s2)n1	-8.6
c1ccc2nc3c(nc2c1)[nH]c1ccccc13	300.0*
CC(NS(=O)(=O)c1ccc(CCC(=O)NCc2cccnc2)cc1)c1ccccc1 (centres undefined)	133.3
CCCc1cc(=O)[nH]c(SCC(=O)N2CCN(S(=O)(=O)c3ccc(Cl)cc3)CC2)n1	-6.5
CCn1nnc(-c2ccccc2NC(=O)c2cnccn2)n1	271.4
CCN1C(=O)C(O)(C2COC(C)(C)CC2=O)c2cc(Br)ccc21 (centres undefined)	-38.0
COc1ccc(C(=O)NNC(=O)CCn2nnc(-c3ccc(C)cc3)n2)cc1OC	0.0
CCOc1ccc(NC(=O)Cn2c(=O)oc3ccccc32)cc1	-7.1
COC(=O)CCN(C(=O)c1cc([N+](=O)[O-])cc([N+](=O)[O-])c1)c1ccccn1	0.0
O=S(=O)(c1ccccc1F)N(Cc1ccco1)Cc1nnc(-c2ccccc2Br)o1	7.1
CCOC(=O)C1CCN(CC(=O)N(CC(C)C)c2c(N)n(CC(C)C)c(=O)[nH]c2=O)CC1	-3.7
Cc1noc(C)c1CSc1ccc2ccccc2n1	104.9*
Cc1cccc(N(C(=O)Cn2nnc3ccccc32)C(C(=O)NCc2ccco2)c2ccncc2)c1C (centres undefined)	8.7
COc1cc(/C=C/C(=O)O)cc(S(=O)(=O)Nc2ccccc2Cl)c1OC	-7.4
O=C(NN=C1C2CC3CC(C2)CC1C3)c1cccc(S(=O)(=O)N2CCOCC2)c1	-3.7
Cc1ccc(NC(=O)CSCC#N)cc1	82.8*
COc1cccc(N2CCN(C3CC(=O)N(c4cccc(Cl)c4)C3=O)CC2)c1 (centres undefined)	-3.7
CC1(C)Cc2cccc(OCC(=O)Nc3cc(C(F)(F)F)ccc3N3CCOCC3)c2O1	9.7
O=C(O)C1=C(OCc2ccccc2)C(=O)NCC1	5.6
CCN1CCCC1CN(Cc1cc2ccc(C)cc2[nH]c1=O)C(=S)Nc1ccc(F)cc1 (centres undefined)	146.2
Cc1noc(C)c1CSc1nc2ccccc2s1	3.1
Cc1ccc(NC(=O)c2ccc(-n3cccn3)c([N+](=O)[O-])c2)cc1C	218.2*
SMILES	Insulin prom act
Cc1cc(/C=C2/SC(=S)N(c3ccc([N+](=O)[O-])cc3)C2=O)c(C)n1-c1cccnc1	118.8
COc1ccc(NC(=O)c2ccc3c(c2)NC(=O)CO3)cc1OC	0.0
CCN(CC)CCNC(=O)C(=O)NCC1OCCN1S(=O)(=O)c1ccc2c(c1)OCCO2 (centres undefined)	-9.1
CCOC(=O)C1=C(c2cccc(F)c2)NC(=S)NC1C (centres undefined)	4.3
O=C(O)c1cc(S(=O)(=O)Nc2ccc3c(c2)OCCO3)c(Cl)cc1Cl	150.0*
O=C(c1ccco1)N1CCN(Cc2nc3cc(Cl)ccc3c(=O)[nH]2)CC1	-7.1
O=C(O)CCc1ccc(-c2cccs2)n1CC1CCCO1 (centres undefined)	133.3
S=c1[nH]nc(COc2ccc(Cl)cc2)n1C1CCCCC1	437.1*
Cc1ccc(S(=O)(=O)/N=C(/Nc2c(C)n(C)n(-c3ccccc3)c2=O)c2ccccc2)cc1	3.4
C=C(C)CN1CCN(c2ccc(N3C(=O)CCCC3=O)cc2[N+](=O)[O-])CC1	7.7
COc1ccc([N+](=O)[O-])cc1NC(=O)CC(c1ccccc1)c1ccccc1	192.9
O=C(Nc1ccccc1N1CCOCC1)c1cc(-c2ccncc2)nc2ccccc12	235.7*
CCc1ccc(C(C(=O)NCCOC)N(C(=O)Cn2nnc3ccccc32)c2cccnc2)cc1 (centres undefined)	450.0*
COc1ccc(CNc2nc3ccccc3n2CCN2CCOCC2)cc1	462.5*
COc1ccc(NC(=O)C2CCCN2C(=O)Nc2ccccc2)cc1OC (centres undefined)	-6.9
COC(=O)c1c([N+](=O)[O-])c(OC)c(OC)c(OC)c1[N+](=O)[O-]	8.3
Cc1ccc(C)c(Cc2c(C)nc(C)[nH]c2=O)c1	0.0
CN(C)S(=O)(=O)c1ccc(C(=O)Nc2nc(-c3cc4ccccc4o3)cs2)cc1	7.7
O=C(NCC1CCCO1)c1onc(CSc2ccc(F)c(F)c2)c1C(=O)O (centres undefined)	2.7
COc1cc(/C=N/c2oc(-c3ccccc3)cc2C#N)ccc1O	8.3
O=C1S/C(=C\c2ccc(N3CCOCC3)o2)C(=O)N1Cc1c(F)cccc1Cl	0.0
OC(CN1CCN(c2ccccn2)CC1)Cn1c2ccccc2c2ccccc21 (centres undefined)	-6.9
CN(C)C(=O)Cn1c(SCC(=O)NC2CCCCC2)nc2ccccc21	-5.4
S=c1[nH]nc(-c2ccco2)n1Cc1ccccc1	407.1*
Cc1c(Cl)cccc1-n1c(SCC(=O)NCc2ccccc2Cl)nnc1-c1ccncc1	0.0

Compound activity (PubChem)
